Assay results taken from article PMC10905627 (Oncogene, 2018).

How the values were obtained:
[1] = Metabolic stability in mouse liver microsomes; type: in vitro ADME
[2] = Pharmacokinetics in BALB/c mice; type: in vivo, mouse
[3] = target: ALK6/BMPR1B (Homo sapiens, UniProt O00238); test: IC50 kinase assay ALK6; type: biochemical; conditions: ATP 10 μM
[4] = Toxicity studies in NSG mice; type: in vivo
[5] = test system: Id1 promoter; test: Id1-luciferase reporter assay in H1299 cells; type: cell-based, human; conditions: H1299 cells stably expressing reporter, 48 h
Procedure, shortened: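 H1299 cells stably carrying an Id-1 promoter–luciferase reporter were exposed to test compound for 48 h. Cells were then lysed and luminescence read on a luminometer. The experiment was run twice.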

[6] = test system: H1299 lung cancer cells; test: Cell viability; type: cell-based, human
[7] = test system: H1299 cells; test: Annexin V / 7-AAD staining; type: cell-based, human; conditions: H1299, 2.5 μM, 48 h, vs DMSO
Procedure, shortened: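 H1299 cells in six-well plates exposed to DMSO or test compound at 2.5 μM for 48 h. They were then stained with labeled Annexin V and 7-AAD per kit instructions and analysed by flow cytometry. 7-AAD-positive, Annexin V-negative cells counted as necrotic. Experiments run at least 3 times.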

[8] = test system: H1299 tumors; test: H1299 tumor xenografts in NSG mice without immune cells; type: in vivo, mouse
[9] = NSG mice, IP 3 mg/kg, 10 mg/kg twice daily for 4 days

Sequence of ALK6/BMPR1B (O00238 14-502): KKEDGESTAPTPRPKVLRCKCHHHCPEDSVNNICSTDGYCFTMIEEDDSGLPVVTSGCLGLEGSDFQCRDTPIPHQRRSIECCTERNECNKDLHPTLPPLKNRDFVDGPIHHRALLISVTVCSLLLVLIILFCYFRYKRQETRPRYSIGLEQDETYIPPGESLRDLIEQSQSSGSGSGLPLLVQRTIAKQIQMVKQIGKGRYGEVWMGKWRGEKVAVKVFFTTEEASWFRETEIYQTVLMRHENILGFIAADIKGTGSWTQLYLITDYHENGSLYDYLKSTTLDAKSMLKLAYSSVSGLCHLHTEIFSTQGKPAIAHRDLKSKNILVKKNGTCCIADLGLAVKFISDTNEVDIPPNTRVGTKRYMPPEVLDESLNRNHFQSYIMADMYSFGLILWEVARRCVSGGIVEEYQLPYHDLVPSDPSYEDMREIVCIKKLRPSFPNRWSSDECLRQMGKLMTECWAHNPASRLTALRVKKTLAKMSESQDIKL

For `c1ccc2c(-c3cnn4cc(-c5ccc(OCCN6CCCCC6)cc5)cnc34)ccnc2c1` [JL5], the ClearanceINT [1] was 129 mL/min/kg, the “intrinsic clearance lower than that of DMH2” value [1] was 48% and the AUCinf ([2]; i.v., 2 mg/kg) was 381 ng·h/mL. The AUClast ([2]; i.v., 2 mg/kg) was 349 ng·h/mL, the C0/Cmax ([2]; i.v., 2 mg/kg) was 568 ng/mL and the CL ([2]; i.v., 2 mg/kg) was 194 mL/min/kg. The T1/2 ([2]; i.v., 2 mg/kg) was 34.2 min, the Vss ([2]; i.v., 2 mg/kg) was 8.78 L/kg and the AUCinf ([2]; p.o.) was 1,645 hr×ng/mL. The AUClast ([2]; p.o.) was 1,605 hr×ng/mL, the C0/Cmax ([2]; p.o.) was 1,282 ng/mL and the “IC50 ALK6/BMPR1B” value [3] was “single digit nanomolar”. The IC50 ([3]; read-out: IC50 ALK6/BMPR1B) was 2 nM, the “signs of toxicity (anorexia, lethargy, loss of weight)” value ([4]; 21-day studies, 10 mg/kg intraperitoneal twice daily) was “no signs of toxicity” and the “blood chemistry screen vs DMSO” value [4, 9] was “no significant difference”. The “histological examination of livers, lungs, kidneys” value [4, 9] was “did not reveal any evidence of toxicity”, the “systemic toxicity (loss of appetite, anorexia, lethargy)” value [4, 9] was “no evidence of systemic toxicity” and the “expression of the Id1-luciferase reporter” value [5] was “dose-related decrease”. The “cell death, JL5 compared with DMH2” value ([6]; H1299, 2.5 μM, 3 days) was “same amount of cell death”, the “dead and live cells vs DMSO control” value ([6]; H1299, 7 days) was “majority of the H1299 cells treated with JL5 were dead” and the “percentage of cells in late apoptosis / necrosis (Annexin V, 7-AAD)” value [7] was “significant increase in the percentage of cells in late stages of apoptosis as well as necrosis”. For the same molecule, the “regression in tumor size” value ([8]; 10 mg/mL, from treatment day 5 to day 14) was ~ 35% and the “tumor cell death or proliferation (H&E, Ki67)” value ([8]; after 21 days of treatment) was “No significant differences”.
